An excerpt weighted towards active compounds, which were near 3.5% of everything screened.
MrgX1 PAM – human MrgX1 positive allosteric modulation, primary screen | MrgX1-HEK293, Fluo-4 calcium flux, FDSS; active compounds read high | B-score at 10 µM | actives 0.63% (n = 310,000) | AID 588675;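 active means plate-corrected calcium response at least 3 library SD above typical, normal starting fluorescence, not activating the receptor alone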;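 further: compound read alongside a low EC10 to EC30 dose of BAM8-22 agonist; peak minus trough fluorescence over baseline measured at the second addition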
Target sequence (Q96LB2 whole entry, looked up): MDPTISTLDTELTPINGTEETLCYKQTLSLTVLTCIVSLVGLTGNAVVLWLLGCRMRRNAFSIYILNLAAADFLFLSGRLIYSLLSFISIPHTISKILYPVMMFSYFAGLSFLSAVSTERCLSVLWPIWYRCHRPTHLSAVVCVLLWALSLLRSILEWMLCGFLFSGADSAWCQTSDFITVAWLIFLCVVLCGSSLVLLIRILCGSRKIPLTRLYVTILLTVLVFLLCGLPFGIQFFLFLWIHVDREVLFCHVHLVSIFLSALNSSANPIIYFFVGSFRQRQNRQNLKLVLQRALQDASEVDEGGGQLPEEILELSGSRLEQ
RGS4 inh – inhibitors of human RGS4; B-score at 10 µM; P49798; actives 0.45% (n = 310,000); HEK293 M3R/RGS4 inducible, Fluo-4 calcium flux; active compounds read high; triggered by carbachol at its EC20; AID 463165;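 active means B-score, a plate-corrected calcium signal, over three deviations above library mean, with baseline fluorescence within five deviations of library mean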;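 further: RGS4 expression induced by doxycycline in cells with stable M3 receptor; B-score is computed from the integrated fluorescence ratio over baseline after carbachol; higher B-score means a larger calcium signal and so more RGS4 inhibition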
Target sequence (P49798 whole entry, looked up): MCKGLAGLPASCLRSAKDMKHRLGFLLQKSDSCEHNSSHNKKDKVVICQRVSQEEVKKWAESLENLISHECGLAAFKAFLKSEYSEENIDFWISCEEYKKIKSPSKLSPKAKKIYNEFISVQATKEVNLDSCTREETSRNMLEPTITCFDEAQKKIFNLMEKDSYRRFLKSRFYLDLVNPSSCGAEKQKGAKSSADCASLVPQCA
MrgX1 antag – blocks BAM8-22 activation of human MrgX1 receptor; actives 1.3% (n = 310,000); B-score at 10 µM; Q96LB2; AID 588676; MRGX1-HEK293 calcium flux, Fluo-4, BAM8-22 antagonism; active compounds read low;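 active means calcium-response B-score plate-corrected more than 3 library SD below zero, starting fluorescence within 5 deviations, no agonist response on first addition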;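 further: peak minus trough fluorescence over baseline after final BAM8-22 challenge near maximal dose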
MrgX1 ag – agonists of human MrgX1 receptor; Q96LB2; MrgX1-HEK293 cells, Fluo-4 calcium fluorescence, agonist mode; active compounds read high; B-score at 10 µM; actives 0.44% (n = 310,000); AID 588627;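 active means calcium response B-score plate-corrected fluorescence ratio at least 3 library SD, with starting fluorescence B-score inside 5 SD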
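Material – MrgX1-expressing HEK293 cells · Input – 15,000 cells seeded per well · Dosing – compound as first of three additions · Times – overnight seeding, then 1 h dark dye loading · Measured by – kinetic Fluo-4 NW fluorescence of intracellular calcium · Read-out – B-scored fluorescence response ratio · Benchmarks – positive and negative control wells on each plate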
RGS4 act – potentiators or activators of RGS4. HEK293 M3R/inducible RGS4, carbachol calcium flux Fluo4; active compounds read low. B-score at 10 µM. actives 0.92% (n = 310,000). AID 463111;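 active means B-score of the integrated calcium signal more than 4 SD below the library mean, with starting fluorescence not abnormally high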;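 further: negative B-score means reduced calcium response which marks RGS4 activation or potentiation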
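System: HEK293 FlpIn-TREx cells, stable M3R, doxycycline-inducible RGS4. Timing: overnight RGS4 induction, 30 min dye load 37 °C, 20 min compound RT. Also added: carbachol, ECmax concentration. Measured by: Fluo4 fluorescence kinetic imaging of calcium. Evaluation: integrated calcium ratio converted to B score.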
RGS4 act valid – confirmation of RGS4 activators; inhibition, % at 10 µM; shares compounds with RGS4 act; AID 602282; actives 89% (n = 1,100); HEK293 M3R/RGS4 inducible, carbachol calcium flux Fluo4;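 active means inhibition above 3 SD of the buffer control wells, cut at about 41% in these data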;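 further: signal is the integrated peak-minus-minimum Fluo4 fluorescence over baseline ratio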
M3R Ca counter – RGS4 activator counter-screen hit in non-induced cells; inhibition, % at 10 µM; actives 82% (n = 1,100); HEK293 M3R non-induced RGS4, Fluo4 calcium flux; after carbachol challenge at its EC90; shares compounds with RGS4 act;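 active means inhibition exceeding 3 SD of buffer-only control wells, cut at about 26% in these data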;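 further: percent drop in integrated peak-minus-baseline over baseline Fluo4 ratio after carbachol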
RGS4 block valid – validation of RGS4 inhibitors; shares compounds with RGS4 inh; actives 65% (n = 1,700); calcium response, % at 10 µM; HEK293 M3R/RGS4, carbachol calcium Fluo-4 fluorescence; carbachol added at its EC20; 0 = buffer wells, 100 = carbachol control;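 active means duplicate-averaged calcium response above the buffer-only control mean plus 5 SD of those controls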;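 further: integrated fluorescence ratio F max minus min over baseline F0; higher response in RGS4-induced cells means RGS4 inhibition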
RGS4 uninduced – checks RGS4 inhibitor effects in non-induced HEK293 M3R cells | shares compounds with RGS4 inh | carbachol calcium Fluo-4; submaximal (EC20) carbachol stimulus; buffer wells 0%, carbachol control wells 100% | activity (percent), % at 10 µM | actives 20% (n = 1,900); call rule not given here;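 further: RGS4 induction absent so cells express M3R without RGS4; higher means more calcium signal and flags a non-specific hit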
M3R basal Ca ctr – second counter-screen for RGS4 inhibitors: non-induced cells without carbachol; HEK293 M3R/RGS4 non-induced, Fluo-4 calcium, no carbachol; normalised: buffer wells 0%, carbachol wells 100%; AID 493001; calcium response (agonist-mode artifact), % at 10 µM; shares compounds with RGS4 inh; actives 22% (n = 1,900);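 active means duplicate-averaged calcium rise in uninduced cells above buffer wells' mean plus 5 SD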
An asterisk follows results filed as active; i = inactive; / = no result shown.

SMILES	MrgX1 PAM	RGS4 inh	MrgX1 antag	MrgX1 ag	RGS4 act	RGS4 act valid	M3R Ca counter	others
CCCn1ncc(CN2CCCC(C(=O)c3cccc(OC)c3)C2)c1C (stereo unspecified)	i	i	i	i	-9.1*	91*	70*
COc1cccc(N2C(=O)NC(=O)/C(=C/c3ccc([N+](=O)[O-])s3)C2=O)c1	i	10*	i	i	i	/	/	RGS4 block valid=20%*;RGS4 uninduced=35%*;M3R basal Ca ctr=i
NC(=O)C1CCN(/C=C2\C(=O)NC(=O)N(Cc3ccco3)C2=O)CC1	i	i	i	i	i	/	/
Cc1ccc(/C=C2\C(=O)NC(=S)N(c3ccc(F)cc3)C2=O)o1	i	i	i	i	i	/	/	RGS4 uninduced=i;M3R basal Ca ctr=12%*
CCOc1ccc(N2C(=O)CC(=O)NC2=O)cc1	i	i	i	i	i	/	/
OC(CC#CCN1CCCCCC1)(c1ccccc1)C1CCCC1 (stereo unspecified)	i	i	i	i	-7.7*	93*	95*
C=CCn1c(O)c(/C=C2/C=CC=N2)c(=O)[nH]c1=O	i	i	i	i	i	/	/
CCn1ccnc1CN1CCCC(C(=O)c2ccc(SC)cc2)C1 (stereo unspecified)	i	i	i	i	-10*	92*	90*
CCC[N+]12CCC(CC1)C(=C(c1ccccc1)c1ccccc1)C2	i	i	i	i	-12*	90*	64*
Nc1ccncc1Cl	i	i	i	i	i	/	/
CC(=O)OC1N=C(c2ccc(Cl)cc2)c2cc(Br)ccc2NC1=O (stereo unspecified)	i	i	i	i	i	/	/
OC(c1ccccc1)(c1ccc(Cl)cc1)C1CN2CCC1CC2 (stereo unspecified)	i	i	i	i	-9.1*	78*	57*
Nc1c(C(=O)NCc2ccco2)c2nc3ccccc3nc2n1CCN1CCOCC1	i	5.3*	i	i	i	/	/	RGS4 block valid=14%*;RGS4 uninduced=42%*;M3R basal Ca ctr=16%*
CCOC(=O)c1cc(C)n(CCc2cnc[nH]2)c1C	i	i	i	i	i	/	/
Cn1cc(C(O)CN2CCCCC2)c2ccccc21 (stereo unspecified)	i	i	i	i	i	/	/
O=C(N/N=C/c1c(O)n(Cc2ccc(F)cc2)c(=O)[nH]c1=O)c1ccccc1O	i	i	i	i	i	/	/	RGS4 block valid=i;RGS4 uninduced=i;M3R basal Ca ctr=i
CN(C)C(=O)Oc1ccc(Cl)c2cccnc12	i	i	i	i	i	/	/
CCn1ccnc1CN1CCCC(C(=O)c2cccc(C(F)(F)F)c2)C1 (stereo unspecified)	i	i	i	i	-9.9*	93*	87*
CCN(CC)c1ccc(/C=C/[N+](=O)[O-])cc1	i	10*	i	i	i	/	/	RGS4 block valid=29%*;RGS4 uninduced=i;M3R basal Ca ctr=580%*
COc1cccc(OCC(=O)N2CCN(C)CC2)c1	i	i	i	i	i	/	/
COc1ccc(CN2C(=O)NC(=O)/C(=C/c3ccc([N+](=O)[O-])s3)C2=O)cc1	i	8.9*	i	i	i	/	/	RGS4 block valid=29%*;RGS4 uninduced=i;M3R basal Ca ctr=i
OC(CN1CC=C(c2ccccc2)CC1)c1ccccc1 (stereo unspecified)	i	i	i	i	i	/	/
C=C1C(=O)O[C@@H]2C[C@@H](C)[C@@H]3C=CC(=O)[C@@]3(C)[C@@H](OC(=O)CC(=O)O[C@H]3[C@@H]4C(=C)C(=O)O[C@@H]4C[C@@H](C)[C@@H]4C=CC(=O)[C@]43C)[C@H]12	i	i	-5.3*	i	i	/	/	RGS4 uninduced=i;M3R basal Ca ctr=11%*
Cc1ccc(C(C)C)c(OCC#CCN2CCCC2)c1	i	i	i	i	-9.1*	91*	41*
O=C(N/N=C/c1c(O)n(CCc2ccccc2)c(=O)[nH]c1=O)c1ccccc1O	i	i	i	i	i	/	/	RGS4 block valid=i;RGS4 uninduced=i;M3R basal Ca ctr=9.0%*
SMILES	MrgX1 PAM	RGS4 inh	MrgX1 antag	MrgX1 ag	RGS4 act	RGS4 act valid	M3R Ca counter	others
N#CC(C#N)=NNc1ccc(-n2ccc(C(F)(F)F)n2)cc1	i	i	i	i	i	/	/
COc1cc(CC2(CCc3ccncc3)C(=O)N(C)C(=O)N(C)C2=O)cc(OC)c1OC	i	i	i	i	i	/	/
CCOc1ccc(-c2cc(C)[n+](CCO)c(-c3ccc(OCC)cc3)c2)cc1	i	i	i	i	i	/	/
Cc1cc(C)cc(N2C(=O)NC(=O)/C(=C\c3cccn3-c3ccc(Cl)cc3)C2=O)c1	i	i	i	i	i	/	/
Cc1ccc(-c2nc3ccccc3c(=O)n2-c2cccc(C)n2)cc1	i	i	i	i	-10*	48*	84*
O=C(c1ccc(Cl)cc1)C1CCCN(C2CCSCC2)C1 (stereo unspecified)	i	i	i	i	-7.9*	92*	55*
COc1cc(/C=C/[N+](=O)[O-])ccc1O	i	26*	i	i	i	/	/	RGS4 block valid=60%*;RGS4 uninduced=74%*;M3R basal Ca ctr=i
O=c1oc2ccccc2c(O)c1C(c1ccc([N+](=O)[O-])cc1)c1c(O)c2ccccc2oc1=O	/	4.9*	/	/	i	/	/	RGS4 block valid=30%*;RGS4 uninduced=i;M3R basal Ca ctr=i
O=C(NC1CCCCC1)Oc1cc2oc(=O)sc2cc1Cl	i	i	i	i	i	/	/
Nc1c(C(=O)NCc2ccco2)c2nc3ccccc3nc2n1Cc1ccccc1	i	i	i	i	i	/	/

Screening results as filed in PubChem BioAssay.
